Experimental data reported in ChEMBL document CHEMBL1649289, “Paradoxical growth of Candida dubliniensis does not preclude in vivo response to echinocandin therapy” (2009).
Values after ≈ are worked out from the molar mass of the structure shown.

What was measured:
Type in all cases: functional
Candida dubliniensis [1] = experiment: Antifungal activity against Candida dubliniensis FMR 10032 infected in immunosuppressed OF1 mouse assessed as fungal count in spleen at 1 mg/kg/day, iv […]
Summary of the method: (§1)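 Male OF1 mice, 10 per group, were immunosuppressed on infection day with cyclophosphamide 200 mg/kg i.p. plus 5-fluorouracil 150 mg/kg i.v., then challenged i.v. with 1.5 × 10^5 CFU. Drug was given at 1 mg/kg i.v. once daily for 5 days, starting 24 h after challenge. One day after treatment ended, kidney and spleen homogenates were plated in 10-fold dilutions on Sabouraud agar (35°C, 3 days) and mean log10 CFU was reported.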

Candida dubliniensis [2] = experiment: Antifungal activity against Candida dubliniensis 10033 by hemocytometry
Summary of the method: (§2)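 Minimal fungicidal concentration from the broth dilution test, defined as the lowest drug level giving ≥99.9% reduction in CFU/ml. Inocula were adjusted by hemocytometer.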

Candida dubliniensis [3] = experiment: Antifungal activity against Candida dubliniensis 10035 after 48 hrs; settings: Candida dubliniensis, 10035, 48 h
Summary of the method: (§3)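 CLSI M27-A3 broth microdilution. Yeast inoculum was adjusted with a hemocytometer. MIC was read at 24 h or 48 h as the lowest concentration giving 50% growth inhibition.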

Candida dubliniensis [4] = experiment: Antifungal activity against Candida dubliniensis FMR 10034 infected in immunosuppressed OF1 mouse assessed as fungal count in spleen at 1 mg/kg/day, iv […]; summary of the method: as §1
Candida dubliniensis [5] = experiment: Antifungal activity against Candida dubliniensis 10033 after 24 hrs; settings: Candida dubliniensis, 10033, 24 h; summary of the method: as §3
Candida dubliniensis [6] = experiment: Antifungal activity against Candida dubliniensis 9456 after 24 hrs; settings: Candida dubliniensis, 9456, 24 h; summary of the method: as §3
Candida dubliniensis [7] = experiment: Antifungal activity against Candida dubliniensis 10032 by hemocytometry; summary of the method: as §2
Candida dubliniensis [8] = experiment: Antifungal activity against Candida dubliniensis 9453 assessed as compound concentration at which paradoxical growth of observed after 24 hrs
Summary of the method: (§4)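 In the same broth dilution (CLSI M27-A3) tests, read at 24 or 48 h, this is the range of drug concentrations over which paradoxical growth appeared. It was not set when growth occurred across the whole tested range (trailing).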

Candida dubliniensis [9] = experiment: Antifungal activity against Candida dubliniensis 9453 after 24 hrs; settings: Candida dubliniensis, 9453, 24 h; summary of the method: as §3
Candida dubliniensis [10] = experiment: Antifungal activity against Candida dubliniensis 10035 by hemocytometry; summary of the method: as §2
Candida dubliniensis [11] = experiment: Antifungal activity against Candida dubliniensis 10033 after 48 hrs; settings: Candida dubliniensis, 10033, 48 h; summary of the method: as §3
Candida dubliniensis [12] = experiment: Antifungal activity against Candida dubliniensis 9456 after 48 hrs; settings: Candida dubliniensis, 9456, 48 h; summary of the method: as §3
Candida dubliniensis [13] = experiment: Antifungal activity against Candida dubliniensis FMR 10034 infected in OF1 mouse assessed as fungal count in kidney at 10 mg/kg/day, iv […]
Summary of the method: (§5)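 Immunocompetent male OF1 mice, 10 per group, were challenged i.v. with 1.5 × 10^7 CFU. Drug was given i.v. once daily at 1 or 10 mg/kg for 3 days, starting 24 h post-challenge; controls were untreated. Mice were killed 1 day after the last dose. Kidneys and spleen were homogenized in saline, serial 10-fold dilutions were plated on Sabouraud agar at 35°C for 3 days, and mean log10 CFU was reported.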

Candida dubliniensis [14] = experiment: Antifungal activity against Candida dubliniensis 10034 after 24 hrs; settings: Candida dubliniensis, 10034, 24 h; summary of the method: as §3
Candida dubliniensis [15] = experiment: Antifungal activity against Candida dubliniensis FMR 10032 infected in OF1 mouse assessed as fungal count in kidney at 10 mg/kg/day, iv […]; summary of the method: as §5
Candida dubliniensis [16] = experiment: Antifungal activity against Candida dubliniensis 10035 assessed as compound concentration at which paradoxical growth of observed after 48 hrs; summary of the method: as §4
Candida dubliniensis [17] = experiment: Antifungal activity against Candida dubliniensis 10032 after 24 hrs; settings: Candida dubliniensis, 10032, 24 h; summary of the method: as §3
Candida dubliniensis [18] = experiment: Antifungal activity against Candida dubliniensis FMR 10032 infected in OF1 mouse assessed as fungal count in spleen at 10 mg/kg/day, iv […]; summary of the method: as §5
Candida dubliniensis [19] = experiment: Antifungal activity against Candida dubliniensis 10031 after 24 hrs; settings: Candida dubliniensis, 10031, 24 h; summary of the method: as §3
Candida dubliniensis [20] = experiment: Antifungal activity against Candida dubliniensis 10033 assessed as compound concentration at which paradoxical growth of observed after 24 hrs; summary of the method: as §4
Candida dubliniensis [21] = experiment: Antifungal activity against Candida dubliniensis 10031 by hemocytometry; summary of the method: as §2
Candida dubliniensis [22] = experiment: Antifungal activity against Candida dubliniensis 10031 after 48 hrs; settings: Candida dubliniensis, 10031, 48 h; summary of the method: as §3
Candida dubliniensis [23] = experiment: Antifungal activity against Candida dubliniensis 10033 assessed as compound concentration at which paradoxical growth of observed after 48 hrs
Summary of the method: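 Broth dilution susceptibility testing of yeasts per CLSI reference method M27-A3, with inocula adjusted by hemocytometer count. Wells were read at 24 and 48 h. The paradoxical growth range is the span of drug concentrations (μg/ml) over which growth reappeared above the inhibitory concentration. Where growth occurred across the entire concentration range (trailing), no range was determined.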

Candida dubliniensis [24] = experiment: Antifungal activity against Candida dubliniensis FMR 10034 infected in immunosuppressed OF1 mouse assessed as fungal count in kidney at 1 mg/kg/day, iv […]; summary of the method: as §1
Candida dubliniensis [25] = experiment: Antifungal activity against Candida dubliniensis FMR 10034 infected in OF1 mouse assessed as fungal count in spleen at 1 mg/kg/day, iv […]; summary of the method: as §5
Candida dubliniensis [26] = experiment: Antifungal activity against Candida dubliniensis FMR 10034 infected in OF1 mouse assessed as fungal count in spleen at 10 mg/kg/day, iv […]; summary of the method: as §5
Candida dubliniensis [27] = experiment: Antifungal activity against Candida dubliniensis 10034 assessed as compound concentration at which paradoxical growth of observed after 24 hrs; summary of the method: as §4
Candida dubliniensis [28] = experiment: Antifungal activity against Candida dubliniensis 10032 after 48 hrs; settings: Candida dubliniensis, 10032, 48 h; summary of the method: as §3
Candida dubliniensis [29] = experiment: Antifungal activity against Candida dubliniensis FMR 10032 infected in OF1 mouse assessed as fungal count in spleen at 1 mg/kg/day, iv […]; summary of the method: as §5
Candida dubliniensis [30] = experiment: Antifungal activity against Candida dubliniensis FMR 10032 infected in OF1 mouse assessed as fungal count in kidney at 1 mg/kg/day, iv […]; summary of the method: as §5
Candida dubliniensis [31] = experiment: Antifungal activity against Candida dubliniensis 9456 by hemocytometry; summary of the method: as §2
Candida dubliniensis [32] = experiment: Antifungal activity against Candida dubliniensis FMR 10032 infected in immunosuppressed OF1 mouse assessed as fungal count in kidney at 1 mg/kg/day, iv […]; summary of the method: as §1
Candida dubliniensis [33] = experiment: Antifungal activity against Candida dubliniensis 9453 by hemocytometry; summary of the method: as §2
Candida dubliniensis [34] = experiment: Antifungal activity against Candida dubliniensis 10034 by hemocytometry; summary of the method: as §2
Candida dubliniensis [35] = experiment: Antifungal activity against Candida dubliniensis 10035 after 24 hrs; settings: Candida dubliniensis, 10035, 24 h; summary of the method: as §3
Candida dubliniensis [36] = experiment: Antifungal activity against Candida dubliniensis 10034 assessed as compound concentration at which paradoxical growth of observed after 48 hrs; summary of the method: as §4
Candida dubliniensis [37] = experiment: Antifungal activity against Candida dubliniensis 9453 after 48 hrs; settings: Candida dubliniensis, 9453, 48 h; summary of the method: as §3
Candida dubliniensis [38] = experiment: Antifungal activity against Candida dubliniensis 9456 assessed as compound concentration at which paradoxical growth of observed after 24 hrs; summary of the method: as §4
Candida dubliniensis [39] = experiment: Antifungal activity against Candida dubliniensis FMR 10034 infected in OF1 mouse assessed as fungal count in kidney at 1 mg/kg/day, iv […]; summary of the method: as §5
Candida dubliniensis [40] = experiment: Antifungal activity against Candida dubliniensis 10034 after 48 hrs; settings: Candida dubliniensis, 10034, 48 h; summary of the method: as §3
Candida dubliniensis [41] = experiment: Antifungal activity against Candida dubliniensis 10031 assessed as compound concentration at which paradoxical growth of observed after 24 hrs; summary of the method: as §4

CC[C@H](C)C[C@H](C)CCCCCCCCC(=O)N[C@H]1C[C@@H](O)[C@@H](NCCN)NC(=O)[C@@H]2[C@@H](O)CCN2C(=O)[C@H]([C@H](O)CCN)NC(=O)[C@H]([C@H](O)[C@@H](O)c2ccc(O)cc2)NC(=O)[C@@H]2C[C@@H](O)CN2C(=O)[C@H]([C@@H](C)O)NC1=O [CASPOFUNGIN]
log10cfu (Candida dubliniensis [1]): 1.26 | MFC (Candida dubliniensis [2]): > 16 µg/mL | MIC50 (Candida dubliniensis [3]): 0.06 µg/mL (≈ 0.0549 µM) | log10cfu (Candida dubliniensis [4]): 2.08 | MIC50 (Candida dubliniensis [5]): 0.25 µg/mL (≈ 0.229 µM) | MIC50 (Candida dubliniensis [6]): 0.25 µg/mL (≈ 0.229 µM) | MFC (Candida dubliniensis [7]): 4 µg/mL (≈ 3.66 µM) | Activity (Candida dubliniensis [8]): 8 µg/mL | MIC50 (Candida dubliniensis [9]): 0.25 µg/mL (≈ 0.229 µM) | MFC (Candida dubliniensis [10]): 0.5 µg/mL (≈ 0.457 µM) | MIC50 (Candida dubliniensis [11]): 0.25 µg/mL (≈ 0.229 µM) | MIC50 (Candida dubliniensis [12]): 0.25 µg/mL (≈ 0.229 µM) | log10cfu (Candida dubliniensis [13]): 4.09 | MIC50 (Candida dubliniensis [14]): 0.125 µg/mL (≈ 0.114 µM) | log10cfu (Candida dubliniensis [15]): 3.08 | Activity (Candida dubliniensis [16]): 8 µg/mL | MIC50 (Candida dubliniensis [17]): 0.06 µg/mL (≈ 0.0549 µM) | log10cfu (Candida dubliniensis [18]): 3.38 | MIC50 (Candida dubliniensis [19]): 0.125 µg/mL (≈ 0.114 µM) | Activity (Candida dubliniensis [20]): 8 µg/mL | MFC (Candida dubliniensis [21]): > 16 µg/mL | MIC50 (Candida dubliniensis [22]): 0.25 µg/mL (≈ 0.229 µM) | Activity (Candida dubliniensis [23]): 2 µg/mL | log10cfu (Candida dubliniensis [24]): 3.39 | log10cfu (Candida dubliniensis [25]): 4.21 | log10cfu (Candida dubliniensis [26]): 3.89 | Activity (Candida dubliniensis [27]): 16 µg/mL | MIC50 (Candida dubliniensis [28]): 0.06 µg/mL (≈ 0.0549 µM) | log10cfu (Candida dubliniensis [29]): 3.56 | log10cfu (Candida dubliniensis [30]): 3.41 | MFC (Candida dubliniensis [31]): > 16 µg/mL | log10cfu (Candida dubliniensis [32]): 1.77 | MFC (Candida dubliniensis [33]): > 16 µg/mL | MFC (Candida dubliniensis [34]): > 16 µg/mL | MIC50 (Candida dubliniensis [35]): 0.06 µg/mL (≈ 0.0549 µM) | Activity (Candida dubliniensis [36]): 1 µg/mL | MIC50 (Candida dubliniensis [37]): 0.25 µg/mL (≈ 0.229 µM) | Activity (Candida dubliniensis [38]): 8 µg/mL | log10cfu (Candida dubliniensis [39]): 4.5 | MIC50 (Candida dubliniensis [40]): 0.25 µg/mL (≈ 0.229 µM) | Activity (Candida dubliniensis [41]): 8 µg/mL
